Results published in ChEMBL document CHEMBL1811864 (Bioorg Med Chem, 2011).
Blank lines part the entries; values can stand above or below the molecule they belong to.

What was measured:
[1] = biological target: T1, Transcriptional activator protein LasR (Pseudomonas aeruginosa (strain ATCC 15692 / PAO1 / 1C / PRS 101 / LMG12228)) (UniProt P25084); assay: Agonist activity at Pseudomonas aeruginosa PAO1 MW1 (pUM15) LasR at 10 uM after 8 hrs by YFP fluorescence reporter gene assay relative to OdDHL
T1 sequence (whole entry): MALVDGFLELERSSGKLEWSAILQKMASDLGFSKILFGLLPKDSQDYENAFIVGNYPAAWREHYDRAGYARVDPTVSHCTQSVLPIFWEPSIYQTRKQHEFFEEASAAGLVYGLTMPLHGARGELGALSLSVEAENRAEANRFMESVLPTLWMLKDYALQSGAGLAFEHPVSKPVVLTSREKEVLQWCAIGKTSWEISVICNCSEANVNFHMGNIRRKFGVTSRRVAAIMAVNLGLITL

[2] = Agonist activity at Escherichia coli DH5alpha (pJN105L + pSC11) LasR after 8 hrs by beta-galactosidase reporter gene assay relative to OdDHL; format: functional, Escherichia coli DH5[alpha]
[3] = biological target: T2, Transcriptional activator protein TraR (Agrobacterium tumefaciens) (UniProt P33905); assay: Agonist activity at Agrobacterium tumefaciens WCF (pCF372) TraR at 10 uM after 8 hrs by beta-galactosidase reporter gene assay relative to […]; format: functional
T2 sequence (whole entry): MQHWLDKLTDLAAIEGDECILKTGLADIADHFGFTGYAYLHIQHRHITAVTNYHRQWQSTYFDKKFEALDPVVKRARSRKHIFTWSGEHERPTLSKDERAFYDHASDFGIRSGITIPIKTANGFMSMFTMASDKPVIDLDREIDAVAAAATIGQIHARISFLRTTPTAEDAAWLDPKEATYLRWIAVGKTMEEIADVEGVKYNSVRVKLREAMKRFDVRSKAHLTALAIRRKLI

[4] = biological target: T3, Transcriptional activator protein LuxR (Aliivibrio fischeri) (UniProt P12746); assay: Antagonist activity at Vibrio fischeri ESI 114 (delta-LuxI) LuxR assessed as inhibition of […]-induced quorum sensing activation at 10 uM after 8 hrs by […] relative to untreated control; format: functional
T3 sequence (whole entry): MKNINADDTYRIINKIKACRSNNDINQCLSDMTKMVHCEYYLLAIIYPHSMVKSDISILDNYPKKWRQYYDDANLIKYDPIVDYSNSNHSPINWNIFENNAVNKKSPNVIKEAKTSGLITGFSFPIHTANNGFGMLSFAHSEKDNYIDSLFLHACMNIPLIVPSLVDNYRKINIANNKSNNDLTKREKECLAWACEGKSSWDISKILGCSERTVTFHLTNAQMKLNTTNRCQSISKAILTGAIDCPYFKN

[5] = biological target: T4, Transcriptional activator protein LasR (Pseudomonas aeruginosa (strain ATCC 15692 / PAO1 / 1C / PRS 101 / LMG12228), UniProt P25084); assay: Agonist activity at Pseudomonas aeruginosa PAO1 MW1 (pUM15) LasR assessed as quorum sensing activation after 8 hrs by […]
T4 sequence (P25084 whole entry): T1 sequence (whole entry)

[6] = biological target: T3, Transcriptional activator protein LuxR (Aliivibrio fischeri); assay: Agonist activity at Vibrio fischeri ESI 114 (delta-LuxI) LuxR at 10 uM after 8 hrs by […] relative to […]; format: functional
How it was run: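 V. fischeri ESI 114 lacking LuxI synthase but keeping its native lux operon; LuxR activity read as luminescence. Compounds were screened at 10 µM alone, without native AHL. Signal was normalized to the native-ligand positive control.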

Pseudomonas aeruginosa = assay: Growth inhibition of Pseudomonas aeruginosa PAO1 MW1 (pUM15) at 10 uM after 4 to 16 hrs; format: organism-based; settings: in vivo
How it was run: (§1)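 Bacterial growth was monitored over the reporter gene assay time course (4–16 h) with compounds at 10 µM.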

[7] = biological target: T4, Transcriptional activator protein LasR; assay: Agonist activity at Pseudomonas aeruginosa PAO1 MW1 (pUM15) LasR after 8 hrs by YFP fluorescence reporter gene assay relative to OdDHL
[8] = system: Escherichia coli DH5[alpha]; assay: Agonist activity at Escherichia coli DH5alpha (pJN105L + pSC11) LasR at 10 uM after 8 hrs by beta-galactosidase reporter gene assay relative to OdDHL; format: functional
Aliivibrio fischeri = assay: Growth inhibition of Vibrio fischeri ESI 114 (delta-LuxI) at 10 uM after 4 to 16 hrs; format: organism-based; settings: in vivo
How it was run: as §1

Escherichia coli = assay: Growth inhibition of Escherichia coli DH5alpha (pJN105L + pSC11) at 10 uM after 4 to 16 hrs; format: organism-based, DH5[alpha]; settings: in vivo
How it was run: as §1

[9] = biological target: T2, Transcriptional activator protein TraR (Agrobacterium tumefaciens); assay: Antagonist activity at Agrobacterium tumefaciens WCF (pCF372) TraR assessed as inhibition of […]-induced quorum sensing activation at 10 uM after 8 hrs by beta-galactosidase reporter gene assay relative to untreated control; format: functional
[10] = biological target: T5, Transcriptional activator protein TraR (Agrobacterium tumefaciens, UniProt P33905); assay: Antagonist activity at Agrobacterium tumefaciens WCF (pCF372) TraR assessed as inhibition of OOHL-induced quorum sensing activation after 8 hrs by beta-galactosidase reporter gene assay
T5 sequence (P33905 whole entry): T2 sequence (whole entry)

[11] = system: Agrobacterium tumefaciens; assay: Growth inhibition of Agrobacterium tumefaciens WCF (pCF372) at 10 uM after 4 to 16 hrs; format: organism-based; settings: in vivo
How it was run: as §1

[12] = biological target: T6, Transcriptional activator protein LuxR (Aliivibrio fischeri, UniProt P12746); assay: Antagonist activity at Vibrio fischeri ESI 114 (delta-LuxI) LuxR assessed as inhibition of OHHL-induced quorum sensing activation after 8 hrs by […]
T6 sequence (P12746 whole entry): T3 sequence (whole entry)

[13] = system: Escherichia coli DH5[alpha]; assay: Antagonist activity at Escherichia coli DH5alpha (pJN105L + pSC11) LasR assessed as inhibition of OdDHL-induced quorum sensing activation at 10 uM after 8 hrs by beta-galactosidase reporter gene assay relative to untreated control; format: functional
[14] = Antagonist activity at Escherichia coli DH5alpha (pJN105L + pSC11) LasR assessed as inhibition of OdDHL-induced quorum sensing activation after 8 hrs by beta-galactosidase reporter gene assay; format: functional, Escherichia coli DH5[alpha]
[15] = biological target: T1, Transcriptional activator protein LasR (Pseudomonas aeruginosa (strain ATCC 15692 / PAO1 / 1C / PRS 101 / LMG12228)); assay: Antagonist activity at Pseudomonas aeruginosa PAO1 MW1 (pUM15) LasR assessed as inhibition of OdDHL-induced quorum sensing activation at 10 uM after 8 hrs by […] relative to untreated control; format: functional
How it was run: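 P. aeruginosa PAO1 MW1 (pUM15) lacks functional LasI and carries a LasR-responsive promoter driving YFP, so fluorescence is the read-out. Compounds were tested at 10 µM. […] Background from wells with no compound or AHL was subtracted. Assays were done in triplicate.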

[16] = biological target: T6, Transcriptional activator protein LuxR; assay: Agonist activity at Vibrio fischeri ESI 114 (delta-LuxI) LuxR after 8 hrs by […] relative to […]; format: functional
[17] = Hydrolytic stability of the compound in Luria-Bertani medium containing Pseudomonas aeruginosa PA01 MW1 (pUM15) assessed as half life by measuring YFP fluorescence; format: physicochemical
[18] = biological target: T5, Transcriptional activator protein TraR; assay: Agonist activity at Agrobacterium tumefaciens WCF (pCF372) TraR after 8 hrs by beta-galactosidase reporter gene assay relative to OOHL

SMILES: CCCC(=O)CC(=O)N[C@H]1CCSC1=O
Activity [1]: 76% | EC50 [2]: 0.13 µM | Activity [3]: 1% | inhibition [4]: 62% | EC50 [5]: 13 µM | Activity [6]: 0% | Activity (Pseudomonas aeruginosa): Non-toxic | EC50 [7]: 13 µM | Activity [8]: 96% | Activity (Aliivibrio fischeri): Non-toxic | Activity (Escherichia coli): Non-toxic | inhibition [9]: 93% | IC50 [10]: 3.2 µM | Activity [11]: Non-toxic

SMILES: CCCCCCC(=O)N[C@H]1CCSC1=O
Activity [1]: 0% | Activity [3]: 0% | inhibition [4]: 78% | IC50 [12]: 0.31 µM | inhibition [13]: 78% | Activity [6]: 0% | Activity (Pseudomonas aeruginosa): Non-toxic | IC50 [14]: 0.79 µM | Activity [8]: 8% | Activity (Aliivibrio fischeri): Non-toxic | Activity (Escherichia coli): Non-toxic | inhibition [9]: 78% | inhibition [15]: -8% | IC50 [10]: 10 µM | Activity [11]: Non-toxic

SMILES: O=C(Cc1cccc([N+](=O)[O-])c1)N[C@H]1CCSC1=O
Activity [1]: 5% | EC50 [16]: 11 µM | EC50 [2]: 4.1 µM | Activity [3]: 1% | inhibition [4]: 19% | Activity [6]: 21% | Activity (Pseudomonas aeruginosa): Non-toxic | Activity [8]: 82% | Activity (Aliivibrio fischeri): Non-toxic | Activity (Escherichia coli): Non-toxic | inhibition [9]: 33% | inhibition [15]: -7% | Activity [11]: Non-toxic

SMILES: CCCCCCCCCC(=O)CC(=O)N[C@H]1CCSC1=O
Activity [1]: 88% | EC50 [2]: 0.092 µM | half-life [17]: 82.3 h | Activity [3]: 1% | inhibition [4]: 99% | IC50 [12]: 0.45 µM | Activity [6]: 0% | Activity (Pseudomonas aeruginosa): Non-toxic | Activity [8]: 94% | Activity (Aliivibrio fischeri): Non-toxic | Activity (Escherichia coli): Non-toxic | inhibition [9]: 92% | Activity [11]: Non-toxic

half-life [17]: 48.2 h
SMILES: CCCCCCCCCC(=O)CC(=O)N[C@H]1CCOC1=O

SMILES: CCCCCC(=O)CC(=O)N[C@H]1CCSC1=O
Activity [1]: 3% | Activity [3]: 50% | inhibition [4]: 99% | IC50 [12]: 0.35 µM | Activity [6]: 0% | Activity (Pseudomonas aeruginosa): Non-toxic | EC50 [18]: 20 µM | Activity (Aliivibrio fischeri): Non-toxic | Activity (Escherichia coli): Non-toxic | inhibition [15]: -8% | Activity [11]: Non-toxic
